Laboratory results from article PMC8586590 (Bioactive Materials, 2021).

What was measured:
HepG2 cells = assay: Cell inhibition, MTT assay; assay type: cell-based; details: Homo sapiens, HepG2, 48 h
[1] = system: HepG2 3D multicellular spheroids; assay: Multicellular spheroid; assay type: cell-based; details: HepG2 MCSs, 100 μM, medium replaced every two days, 7 days, N=3
In short: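 HepG2 3D spheroids held in 100 μM formulation, with medium replaced every two days; drug-free medium served as control. Spheroid volume calculated as V = 4/3πr³ from the radius and expressed relative to each spheroid's day-0 volume. Mean ± SD, N = 3.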

[2] = assay type: in vivo, Balb/c nude mice; details: i.v., 3 mg/kg HCPT-equivalent
In short: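 Normal Balb/c nude mice (4–6 weeks, 16–19 g), six groups of five including saline, treated three times. Eye blood taken on days 1 and 5 after the third dose. For haematology, 300 μL into heparinised tubes; for biochemistry, 500 μL, centrifuged at 2500×g for 15 min and the supernatant used. Xenograft mice: body weight every three days and H&E of major organs at study end.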

HepG2-luci cells = assay: Lung metastasis model; assay type: in vivo, Balb/c nude mice; details: after 30 days, i.v., 3 mg/kg HCPT equivalent, four injections, N=5
In short: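 Balb/c nude mice (4–6 weeks, 20 ± 2 g) received 1 × 10⁶ HepG2-luci cells in 200 μL serum-free DMEM via the tail vein. Six days later (day 0) they were randomised into six groups of five and dosed i.v. at 3 mg/kg HCPT-equivalent on days 0, 3, 6 and 9. Study ended at day 30: lungs fixed in Bouin's for 24 h and photographed, then formalin-fixed paraffin sections stained with H&E.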

## CC[C@@]1(O)C(=O)OCc2c1cc1n(c2=O)Cc2cc3cc(O)ccc3nc2-1 [HCPT, 10-hydroxycamptothecin]
HepG2 cells
  IC50: 840 nM
[1]
  MCS volume relative to initial volume: stable volume
[2]; three times, N=5
  blood parameters RBC, WBC, HGB, PLT (hematotoxicity): deteriorated
[2]; tumor-bearing mice
  body weight during treatment: obvious weight loss
HepG2-luci cells
  bioluminescence signal of HepG2-luci cells in the lung: the strongest
